This is an account of results in ChEMBL document CHEMBL1649446, “Comparative antipneumococcal activities of sulopenem and other drugs” (2009).

Holding throughout (format): functional
Experiment [1] has as its system Streptococcus pneumoniae. Kind of experiment: Antimicrobial activity against Streptococcus pneumoniae 1 by time-kill analysis. In a few lines: (§1)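 Time-kill in cation-adjusted Mueller-Hinton broth with 5% lysed horse blood; inocula 5 × 105 to 5 × 10^6 CFU/ml; drugs at MIC, 2× and 4× MIC; 35°C shaking water bath; viable counts at 0, 3, 6, 12 and 24 h. Bactericidal if ≥3 log10 CFU/ml (99.9%) reduction from original inoculum; 90% and 99% killing also scored.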

In experiment [2] the test system is Streptococcus pneumoniae. Kind of experiment: Antimicrobial activity against Streptococcus pneumoniae isolate 37 by agar dilution method. In a few lines: (§2)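 Agar dilution MIC on Mueller-Hinton agar with 5% sheep blood, inocula 10^4 CFU/spot; amoxicillin-clavulanate combined 1:2; S. pneumoniae ATCC 49619 quality control each run.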
Experiment [3] has as its system Streptococcus pneumoniae. Kind of experiment: Antimicrobial activity against Streptococcus pneumoniae 7 by time-kill analysis. In a few lines:
(§3)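 Time-kill in cation-adjusted Mueller-Hinton broth with 5% lysed horse blood; inocula 5 × 105 to 5 × 10^6 CFU/ml; drugs at MIC, 2× and 4× MIC; 35°C shaking water bath; viable counts at 0, 3, 6, 12, 24 h. Bactericidal = ≥3 log10 CFU/ml (99.9%) drop from original inoculum; 90%/99%/99.9% killing scored per strain.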

The test system of experiment [4] is Streptococcus pneumoniae. Kind of experiment: Antimicrobial activity against Streptococcus pneumoniae isolate 1147 by agar dilution method. In a few lines: as §2
On the technique in general: Agar dilution tests growth on a series of plates holding different concentrations.

For experiment [5], the system named is Streptococcus pneumoniae. Kind of experiment: Antimicrobial activity against Streptococcus pneumoniae isolate 24 by agar dilution method.
In experiment [6] the test system is Streptococcus pneumoniae. Kind of experiment: Antimicrobial activity against Streptococcus pneumoniae isolate 1564 by agar dilution method.
In experiment [7] the test system is Streptococcus pneumoniae. Kind of experiment: Antimicrobial activity against Streptococcus pneumoniae 4 by time-kill analysis. In a few lines:
as §3

Experiment [8] has as its system Streptococcus pneumoniae. Kind of experiment: Antimicrobial activity against Streptococcus pneumoniae isolate 3681 by agar dilution method. In a few lines:
as §2

The test system of experiment [9] is Streptococcus pneumoniae. Kind of experiment: Antimicrobial activity against Streptococcus pneumoniae 5 by time-kill analysis. In a few lines:
as §1

In experiment [10] the test system is Streptococcus pneumoniae. Kind of experiment: Antimicrobial activity against Streptococcus pneumoniae isolate 1055 by agar dilution method.
Experiment [11] concerns Streptococcus pneumoniae. Kind of experiment: Antimicrobial activity against Streptococcus pneumoniae isolate 2880 by agar dilution method. In a few lines: as §2
Experiment [12] relates to Streptococcus pneumoniae. Kind of experiment: Antimicrobial activity against Streptococcus pneumoniae 11 by time-kill analysis. In a few lines:
as §3

For experiment [13], the system named is Streptococcus pneumoniae. Kind of experiment: Antimicrobial activity against Streptococcus pneumoniae isolate 2688 by agar dilution method. In a few lines:
as §2

Experiment [14] concerns Streptococcus pneumoniae. Kind of experiment: Antimicrobial activity against Streptococcus pneumoniae isolate 1146 by agar dilution method. In a few lines: as §2
The test system of experiment [15] is Streptococcus pneumoniae. Kind of experiment: Antimicrobial activity against Streptococcus pneumoniae isolate 3791 by agar dilution method. In a few lines: as §2
In experiment [16] the test system is Streptococcus pneumoniae. Kind of experiment: Antimicrobial activity against penicillin-resistant Streptococcus pneumoniae by agar dilution method. In a few lines: as §2
Experiment [17] deals with Streptococcus pneumoniae. Kind of experiment: Antimicrobial activity against penicillin-susceptible Streptococcus pneumoniae by agar dilution method.
The test system of experiment [18] is Streptococcus pneumoniae. Kind of experiment: Antimicrobial activity against Streptococcus pneumoniae 19A by agar dilution method. In a few lines:
as §2

Experiment [19] concerns Streptococcus pneumoniae. Kind of experiment: Antimicrobial activity against penicillin-intermediate Streptococcus pneumoniae by agar dilution method.
Experiment [20] relates to Streptococcus pneumoniae. Kind of experiment: Antimicrobial activity against Streptococcus pneumoniae isolate 3263 by agar dilution method.
In experiment [21] the test system is Streptococcus pneumoniae. Kind of experiment: Antimicrobial activity against Streptococcus pneumoniae isolate 1394 by agar dilution method.
Experiment [22] has as its system Streptococcus pneumoniae. Kind of experiment: Antimicrobial activity against Streptococcus pneumoniae isolate 3346 by agar dilution method.
The test system of experiment [23] is Streptococcus pneumoniae. Kind of experiment: Antimicrobial activity against Streptococcus pneumoniae isolate 4755 by agar dilution method. In a few lines: as §2
In experiment [24] the test system is Streptococcus pneumoniae. Kind of experiment: Antimicrobial activity against Streptococcus pneumoniae isolate 2617 by agar dilution method. In a few lines: as §2
The test system of experiment [25] is Streptococcus pneumoniae. Kind of experiment: Antimicrobial activity against Streptococcus pneumoniae isolate 3481 by agar dilution method. In a few lines:
as §2

Experiment [26] concerns Streptococcus pneumoniae. Kind of experiment: Antimicrobial activity against Streptococcus pneumoniae isolate 3412 by agar dilution method. In a few lines:
as §2

The test system of experiment [27] is Streptococcus pneumoniae. Kind of experiment: Antimicrobial activity against Streptococcus pneumoniae isolate 2686 by agar dilution method. In a few lines: as §2
The subject of experiment [28] is Streptococcus pneumoniae. Kind of experiment: Antimicrobial activity against Streptococcus pneumoniae isolate 2874 by agar dilution method. In a few lines: as §2
Experiment [29] concerns Streptococcus pneumoniae. Kind of experiment: Antimicrobial activity against Streptococcus pneumoniae isolate 3587 by agar dilution method.
For experiment [30], the system named is Streptococcus pneumoniae. Kind of experiment: Antimicrobial activity against Streptococcus pneumoniae isolate 3458 by agar dilution method.
The test system of experiment [31] is Streptococcus pneumoniae. Kind of experiment: Antimicrobial activity against Streptococcus pneumoniae isolate 4747 by agar dilution method. In a few lines: as §2
Experiment [32] has as its system Streptococcus pneumoniae. Kind of experiment: Antimicrobial activity against Streptococcus pneumoniae isolate 3455 by agar dilution method.
The subject of experiment [33] is Streptococcus pneumoniae. Kind of experiment: Antimicrobial activity against Streptococcus pneumoniae isolate 33 by agar dilution method. In a few lines: as §2
In experiment [34] the test system is Streptococcus pneumoniae. Kind of experiment: Antimicrobial activity against Streptococcus pneumoniae isolate 3275 by agar dilution method. In a few lines: as §2
In experiment [35] the test system is Streptococcus pneumoniae. Kind of experiment: Antimicrobial activity against Streptococcus pneumoniae isolate 1424 by agar dilution method. In a few lines:
as §2

Experiment [36] deals with Streptococcus pneumoniae. Kind of experiment: Antimicrobial activity against Streptococcus pneumoniae isolate 3260 by agar dilution method.
Experiment [37] relates to Streptococcus pneumoniae. Kind of experiment: Antimicrobial activity against Streptococcus pneumoniae isolate 3374 by agar dilution method. In a few lines:
as §2

The test system of experiment [38] is Streptococcus pneumoniae. Kind of experiment: Antimicrobial activity against Streptococcus pneumoniae isolate 1384 by agar dilution method. In a few lines: as §2
In experiment [39] the test system is Streptococcus pneumoniae. Kind of experiment: Antimicrobial activity against Streptococcus pneumoniae isolate 3282 by agar dilution method.
For experiment [40], the system named is Streptococcus pneumoniae. Kind of experiment: Antimicrobial activity against Streptococcus pneumoniae isolate 1397 by agar dilution method. In a few lines:
as §2

In brackets after ≈: the same amount, converted by molar mass. Some results are limits rather than exact numbers.

In the case of `O=C(O)c1cn(C2CC2)c2cc(N3CCNCC3)c(F)cc2c1=O` [CIPROFLOXACIN], the MIC was over 32 µg/mL in the experiment with Streptococcus pneumoniae [1]; 1 µg/mL (≈ 3.02 µM) against Streptococcus pneumoniae [2]; 1 µg/mL (≈ 3.02 µM) against Streptococcus pneumoniae [3]; 32 µg/mL (≈ 96.6 µM) against Streptococcus pneumoniae [4]; 1 µg/mL (≈ 3.02 µM) against Streptococcus pneumoniae [5]; 1 µg/mL (≈ 3.02 µM) in the experiment with Streptococcus pneumoniae [6]. For the same molecule, the MIC against Streptococcus pneumoniae [7] stood at 16 µg/mL (≈ 48.3 µM); in the experiment with Streptococcus pneumoniae [8] it was 1 µg/mL (≈ 3.02 µM); in the experiment with Streptococcus pneumoniae [9] it was 1 µg/mL (≈ 3.02 µM); with Streptococcus pneumoniae [10], 32 µg/mL (≈ 96.6 µM); against Streptococcus pneumoniae [11], 1 µg/mL (≈ 3.02 µM); with Streptococcus pneumoniae [12], 1 µg/mL (≈ 3.02 µM). The MIC in the experiment on Streptococcus pneumoniae [13] stood at 1 µg/mL (≈ 3.02 µM); against Streptococcus pneumoniae [14] it was 32 µg/mL (≈ 96.6 µM); against Streptococcus pneumoniae [15], 1 µg/mL (≈ 3.02 µM).
As to `C[C@H]1COc2c(N3CCN(C)CC3)c(F)cc3c(=O)c(C(=O)O)cn1c23.C[C@H]1COc2c(N3CCN(C)CC3)c(F)cc3c(=O)c(C(=O)O)cn1c23.O` [LEVOFLOXACIN], the MIC50 against Streptococcus pneumoniae [16] came to 1 µg/mL; in the experiment with Streptococcus pneumoniae [17], 1 µg/mL; in the experiment on Streptococcus pneumoniae [18], 2 µg/mL; in the experiment on Streptococcus pneumoniae [19] it was 1 µg/mL. The MIC90 in the experiment on Streptococcus pneumoniae [16] was determined as 4 µg/mL; with Streptococcus pneumoniae [17] it was 16 µg/mL; in the experiment on Streptococcus pneumoniae [18], 2 µg/mL; in the experiment with Streptococcus pneumoniae [19], 2 µg/mL.
For `CC[C@H]1OC(=O)[C@H](C)[C@@H](O[C@H]2C[C@@](C)(OC)[C@@H](O)[C@H](C)O2)[C@H](C)[C@@H](O[C@@H]2O[C@H](C)C[C@H](N(C)C)[C@H]2O)[C@](C)(OC)C[C@@H](C)C(=O)[C@H](C)[C@@H](O)[C@]1(C)O` [CLARITHROMYCIN], the MIC is over 64 µg/mL against Streptococcus pneumoniae [20]; 64 µg/mL (≈ 85.6 µM) in the experiment on Streptococcus pneumoniae [21]; over 64 µg/mL against Streptococcus pneumoniae [22]; over 64 µg/mL against Streptococcus pneumoniae [23]; over 64 µg/mL in the experiment on Streptococcus pneumoniae [2]; 0.03 µg/mL (≈ 0.0401 µM) with Streptococcus pneumoniae [24]. Further, the MIC was over 64 µg/mL in the experiment with Streptococcus pneumoniae [25]; 32 µg/mL (≈ 42.8 µM) in the experiment on Streptococcus pneumoniae [26]; 1 µg/mL (≈ 1.34 µM) in the experiment with Streptococcus pneumoniae [4]; 16 µg/mL (≈ 21.4 µM) with Streptococcus pneumoniae [27]; 32 µg/mL (≈ 42.8 µM) against Streptococcus pneumoniae [28]; over 64 µg/mL in the experiment with Streptococcus pneumoniae [29]. Further, the MIC in the experiment with Streptococcus pneumoniae [30] was over 64 µg/mL; against Streptococcus pneumoniae [31] it was 64 µg/mL (≈ 85.6 µM); in the experiment with Streptococcus pneumoniae [5], over 64 µg/mL; in the experiment with Streptococcus pneumoniae [6] it was 32 µg/mL (≈ 42.8 µM); with Streptococcus pneumoniae [32], over 64 µg/mL; against Streptococcus pneumoniae [33], 0.03 µg/mL (≈ 0.0401 µM). Besides, the MIC with Streptococcus pneumoniae [34] was over 64 µg/mL; against Streptococcus pneumoniae [8] it was 0.03 µg/mL (≈ 0.0401 µM); against Streptococcus pneumoniae [10], 32 µg/mL (≈ 42.8 µM); against Streptococcus pneumoniae [35], 16 µg/mL (≈ 21.4 µM); against Streptococcus pneumoniae [11], 8 µg/mL (≈ 10.7 µM); in the experiment with Streptococcus pneumoniae [13], 32 µg/mL (≈ 42.8 µM). Further, the MIC with Streptococcus pneumoniae [36] was over 64 µg/mL; with Streptococcus pneumoniae [14], 2 µg/mL (≈ 2.67 µM); in the experiment on Streptococcus pneumoniae [15] it was 32 µg/mL (≈ 42.8 µM); in the experiment with Streptococcus pneumoniae [37] it was 32 µg/mL (≈ 42.8 µM); in the experiment with Streptococcus pneumoniae [38] it was 64 µg/mL (≈ 85.6 µM); against Streptococcus pneumoniae [39], over 64 µg/mL. The molecule further displayed an MIC with Streptococcus pneumoniae [40] of 64 µg/mL (≈ 85.6 µM). Moreover, the MIC50 with Streptococcus pneumoniae [16] is 0.06 µg/mL (≈ 0.0802 µM); against Streptococcus pneumoniae [17], 0.5 µg/mL (≈ 0.668 µM); with Streptococcus pneumoniae [18] it was over 64 µg/mL; against Streptococcus pneumoniae [19] it was 1 µg/mL (≈ 1.34 µM). Moreover, the MIC90 against Streptococcus pneumoniae [17], against Streptococcus pneumoniae [18] and against Streptococcus pneumoniae [19] was over 64 µg/mL throughout.

One may read the MIC as the least concentration at which growth counts as inhibited. Higher therefore signals a less susceptible organism. A word on the MIC50: it is an inhibitory concentration at the 50% level, which refers to growth in some studies and to a panel of isolates in others. Lower therefore signals higher susceptibility. One may read the MIC90 as an inhibitory concentration at the 90% level, which refers to growth in some studies and to a panel of isolates in others.
